Measurements published in the EternaBench riboswitch data.

Tests used:
MS2 coat protein [1] = assay: apparent Kd, MS2 coat protein; higher = weaker binding; RNA-MaP array
Procedure, shortened: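 In Tris-HCl pH 7.5 buffer with KCl, MgCl2, BSA, DTT, tRNA and Tween20, with or without input ligand, fluorescently labeled MS2 coat protein at 1.5 nM to 3 μM was incubated at room temperature with designed RNAs. The RNAs had been transcribed on an Illumina sequencing chip from sequenced DNA templates, and incubation ran 0.8–1.5 h at the lowest to 10–20 min at the highest concentrations. Apparent Kd is the median of binding-curve fits for individual clusters. Designs measured on fewer than 10 clusters were excluded.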

MS2 coat protein [2] = assay: apparent Kd, MS2 coat protein; higher = weaker binding; RNA-MaP array; FMN 200 µM where present; details: designed as: OFF switch for flavin mononucleotide
Procedure, shortened: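 In 100 mM Tris-HCl pH 7.5, 80 mM KCl, 4 mM MgCl2, BSA, DTT, yeast tRNA and Tween-20, SNAP-549-labelled MS2 coat protein was titrated from 0.7 or 1.5 nM, doubling to 3 µM, over designs transcribed by stalled E. coli RNA polymerase on Illumina sequencing-chip clusters. This was done first without ligand, then with ligand held constant. After green signal was normalised to red-channel RNA signal and control-cluster median Fmax, the apparent Kd was taken as the median of filtered per-cluster binding-curve fits.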

[3] = designed as: ON switch for flavin mononucleotide, no ligand
[4] = ligand present: flavin mononucleotide, designed as: ON switch for flavin mononucleotide
[5] = designed as: OFF switch for flavin mononucleotide, no ligand
[6] = ligand present: flavin mononucleotide, designed as: OFF switch for flavin mononucleotide

| Sequence | apparent Kd (MS2 coat protein [1]; [3]) | apparent Kd (MS2 coat protein [1]; [4]) | apparent Kd (MS2 coat protein [1]; [5]) | apparent Kd (MS2 coat protein [1]; [6]) | other results |
| --- | --- | --- | --- | --- | --- |
| ACCAGUAAAUAGCAAUCACAUGAGGAUCACCCAUGUACUGACAAGGAUAUAGUCUAAGAAUAGUGCUAGAAGGUGUUUCCCUAA | 168 nM | 101 nM | – | – | – |
| CGCCGUGAUUAGAAGGGUGGUGGGAAUCUUAUCACAGGAUAUAAAUAGGGCCGCUACAUGAGGAUCACCCAUGUCCUCCGGUCA | – | – | 200 nM | 165 nM | – |
| GCAAUACAUGAGGAUCACCCAUGUUUUAGAUACGAAGGAUAUGUGUAAGCGUACUAAUGUACAGAAGGUCGGAUUU | 13.1 nM | 9.26 nM | – | – | – |
| ACCCUCUAUGAGAAGGAGAGCUUCGCUAGUUAUCUAGGAUAUCACGGAGGACCACUGACACUCCGACAUGAGGAUCACCCAUGU | 16.5 nM | 13.9 nM | – | – | – |
| AGGUGCAUCAAGAAGGAUGACAUGAGGAUCACCCAUGUACAAAAGGCGCGAUUUACAAAUCGUACAUAGGAUAUUGUGCAUGUU | 71.2 nM | 24.6 nM | – | – | – |
| UACAUGAGGAUCACCCAUGUGUGUAGCUAUUACUGUUACAUCUAGGAUAUGUCGGGAACUCAACAACAGAAGGAGAUAGAAGGA | 48.8 nM | 33.8 nM | – | – | – |
| CUGACGAGCUUUUUGUCAGGUUGUGUAGAUACCAGUUCUCUGGUGAACCCUUGGCAGCUAACAACAUGAGGAUCACCCAUGUGAU | – | – | – | – | apparent Kd (MS2 coat protein [1]; designed as: OFF switch for theophylline, no ligand): 83.7 nM; apparent Kd (MS2 coat protein [1]; ligand present: theophylline, designed as: OFF switch for theophylline): 326 nM |
| AUUAACUGGUAAGAUACCAGAGUCGGGAUCUACAUGAGGAUCACCCAUGUUCUAAAGUCGCUCCCUUGGCAGCUUCAAUGAGUCG | – | – | – | – | apparent Kd (MS2 coat protein [1]; designed as: ON switch for theophylline, no ligand): 35.3 nM; apparent Kd (MS2 coat protein [1]; ligand present: theophylline, designed as: ON switch for theophylline): 36 nM |
| GACUACCAGUAAGGAUAUGCUCUUAUAAAAGGAGCAGAAGGUACCUGUGACGCCUACGGGCGACAUGAGGAUCACCCAUGUUCU | 692 nM | 386 nM | – | – | – |
| GGCCUUUCGGUAAGGAUAUCCCUCCGCGCAGAUUGGGAGAAGGUACAUGAGGAUCACCCAUGUUUUAUGGCUGC | – | – | 9.4 nM | 10.8 nM | – |
| CGAGCAAGAGGAUAUACGAAGACGGUAUGAGUCAACCUCAAACAUGAGGAUCACCCAUGUAGAAGGCUUCUCAU | – | – | 7.46 nM | 9.74 nM | – |
| AUAAAACUAAUACAUGAGGAUCACCCAUGUGAAACACAUACGAGAAGGGCGACAGUCUCAUACACGCAGGAUAUCGGCUAAACG | 10.8 nM | 9.95 nM | – | – | – |
| CGAACAUGAGGAUCACCCAUGUGUUUCCUUGGUAGACGACAUAGAAGGGCCGUAAAUUACAGCGGGCAGGAUAUAUGACUUAAG | – | – | 164 nM | 137 nM | – |
| UCAACAUGAGGAUCACCCAUGUCAUCGGCGUUCUCAGACACUAGAAGGAACAGGCGUAUCUGCGGUUAGGAUAUAGACACACAU | – | – | 31.3 nM | 31 nM | – |
| UAUGUAUAGAAGGAUAUCUAAUUACGCCCGAUAAGAGAAGGUCUGACAUGAGGAUCACCCAUGUUAUGGGAGGC | – | – | 18.1 nM | 23.3 nM | – |
| UAGAAACUCGUAAGGAUAUCCGAAGAGAAAAUGAGGGAGAAGGUACAUGAGGAUCACCCAUGUAUGAAAUGGAC | – | – | 7.64 nM | 7.98 nM | – |
| UUGGCACGGACGGCCGCCACUCUUUCACAUGAGGAUCACCCAUGUUAUCUAGUCCUCAGCAGAAAGAGGACCGGGUCGGAGUUGG | – | – | – | – | apparent Kd (MS2 coat protein [1]; designed as: OFF switch for tryptophan, no ligand): 126 nM; apparent Kd (MS2 coat protein [1]; ligand present: tryptophan, designed as: OFF switch for tryptophan): 122 nM |
| UUCCUGAAAGGAUAUACCUGGCCCGUGAACUGGAUAAAAGCACAUGAGGAUCACCCAUGUAGAAGGUUCGAUUA | – | – | 7.14 nM | 7.02 nM | – |
| GACGAGUAGACGGCCGCCACUAUGCUGCGCAGCCCUAGAAACGCACAUGAGGAUCACCCAUGUCUUAGGACCGGGUCGAACUUAA | – | – | – | – | apparent Kd (MS2 coat protein [1]; designed as: ON switch for tryptophan, no ligand): 78.5 nM; apparent Kd (MS2 coat protein [1]; ligand present: tryptophan, designed as: ON switch for tryptophan): 65.7 nM |
| GAACAUGAGGAUCACCCAUGUGCUAUUGGGAAUCGCGCUACAUAGGAUAUAGAGGCGACUGUACUCUAGAAGGAUGCUAGUUUC | – | – | 38.3 nM | 37.8 nM | – |
| UCCACGGACCAAGGAUAUCCACAGUGAACCAGAGGAGAAGGUGGGAAUUACAUGAGGAUCACCCAUGUACGGGAUCUCCUGUAU | 47.5 nM | 41.7 nM | – | – | – |
| UAAGGACUUAUAGGAUAUGCAAACAUGAGGAUCACCCAUGUGAACCACGAAAUGACGCAGAAUAAGCAGAAGGAUAGUACGUAC | 32.7 nM | 25.5 nM | – | – | – |
| CGCAAGAUCUUAGGAUAUCUGUGAGCCAAGACUAGAGAAGGAAGGAGGCUGUGCAACAUGAGGAUCACCCAUGUAUCCCGUGCA | – | – | 39.7 nM | 35.4 nM | – |
| ACCUGGCGGCAGAAGGCCCGCGAUUAACGUAAGGGAGGAUAUGCAUUGUGCGGUGGGACAUGAGGAUCACCCAUGUGCAGCCAG | – | – | 672 nM | 409 nM | – |
| GGAAUGUCGUAGGAUAUAUGAUCUGUAAGGUAGAUAGAAGGACGAACAUGAGGAUCACCCAUGUGGAGGAUGUU | – | – | 15.5 nM | 27.5 nM | – |
| UGAUCGAGAGAUCUUAGAUUCUGGUAGGAUAUACAUUAUAUAAGAUAUACAUGAGGAUCACCCAUGUAGAAGGACUAGAGUCUA | – | – | – | – | apparent Kd (MS2 coat protein [2]; no ligand): 6.47 nM; apparent Kd (MS2 coat protein [2]; ligand present: flavin mononucleotide): 7.39 nM |
